In PMC12271353 (Scientific Reports, 2025):
Read-outs that look alike come from different tables or passages of the source.

How the values were obtained:
[1] = system: pBR322 plasmid DNA; experiment: DNA nicking assay; type: biochemical; details: with Fenton's reagent; 10 µg/mL
Outline: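 pBR322 supercoiled plasmid (2 µL of a 50 µg/100 µL stock) mixed with 10 µL Fenton's reagent (80 mM FeCl₃, 30 mM H₂O₂, 50 mM ascorbic acid) and test compound (2–10 µg/mL) in water to 20 µL. Incubated for 30 min at 37 °C, then run on 1% agarose gel. Form I, II and III percentages were derived by densitometry. Water replaced Fenton's reagent as the negative control, and rutin served as the positive control.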

[2] = system: S. Typhimurium TA100; details: highest dose 250 μg/100 μL, cited from earlier work
[3] = system: MRSA; experiment: Kirby-Bauer disc diffusion; type: cell-based, methicillin-resistant Staphylococcus aureus; details: Staphylococcus aureus
Outline: (§1)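 Kirby-Bauer method. Mueller Hinton agar plates were seeded with the test bacteria. Discs carrying 30 µg of test compound were placed on the surface and left to diffuse for 30 min at 4 °C. Plates were incubated at 37 °C, and inhibition zones were measured in mm.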

[4] = system: S. Typhimurium TA98; details: highest dose 250 μg/100 μL, ref Sharma et al.[46]; cited from earlier work
[5] = system: VRE; experiment: Kirby-Bauer disc diffusion; type: cell-based, Vancomycin-resistant Enterococcus; details: HFM-2P, teicoplanin 30 µg/disc
Outline: as §1

## C[C@@H]1O[C@@H](OC[C@H]2O[C@@H](Oc3c(-c4ccc(O)c(O)c4)oc4cc(O)cc(O)c4c3=O)[C@H](O)[C@@H](O)[C@@H]2O)[C@H](O)[C@H](O)[C@H]1O [Rutin, rutin]
[1]
  Form I (supercoiled) DNA: 54.72%
  Form II DNA: 45.27%

## CC1OC(n2ccc(NC(=O)c3ccc(N)cc3)nc2=O)CCC1OC1OC(C)C(N(C)C)C(O)C1O (stereo not shown) [plicacetin]
[2]; ref Devi et al.[33]
  Antimutagenic activity: 41.10–88.53%

## CN[C@H](CC(C)C)C(=O)N[C@H]1C(=O)N[C@@H](CC(N)=O)C(=O)N[C@H]2C(=O)N[C@H]3C(=O)N[C@H](C(=O)N[C@H](C(=O)O)c4cc(O)cc(O)c4-c4cc3ccc4O)[C@H](O)c3ccc(c(Cl)c3)Oc3cc2cc(c3O[C@@H]2O[C@H](CO)[C@@H](O)[C@H](O)[C@H]2O[C@H]2C[C@](C)(N)[C@H](O)[C@H](C)O2)Oc2ccc(cc2Cl)[C@H]1O [vancomycin]
[3]
  zone of inhibition at 30 µg/disc: 18 mm

## salvianolic acid B
[4]
  Antimutagenic activity: 47.87–88.11%
[2]; ref Sharma et al.[46]
  Antimutagenic activity: 41.10–88.53%

## teicoplanin
[5]
  Zone of inhibition: 15 mm
